Results gathered from unrelated publications.
Each line is one published result; the experiments were not run side by side.

SMILES	cell line	assay	conditions	quantity	value
Clc1ccc(-c2nc3ccccc3[nH]2)cc1	human Rhabdomyosarcoma cell	cell growth or viability, MTT	48 h	IC50	> 100 µM
Cc1cc(Nc2ccc(C(=O)N/N=C/c3ccc[nH]3)cc2)c2cccc(O)c2n1	SMMC-7721	cell growth or viability, MTT	20 µM	inhibition	16.1%
COc1ccc(-c2nc3ccc(C)cc3[nH]2)cc1O	human Rhabdomyosarcoma cell	cell growth or viability, MTT	48 h	IC50	48.7 µM
C=C(F)C(=O)N1CCN(c2nc(OC[C@@H]3CCCN3C)nc3c2CCN(c2cccc4cccc(Cl)c24)C3)C[C@@H]1CC#N	NCI-H1437	cell growth or viability, resazurin	72 h	GI50	3.68 µM
Clc1ccc(Cn2c(-c3ccc(Cl)cc3)nc3ccccc32)cc1	human Rhabdomyosarcoma cell	cell growth or viability, MTT		IC50	9.67 µM
C/C(=N\O)c1ccc(-c2cccc(OC(F)(F)F)c2)c(Cl)c1O	NCI-H1299	cell growth or viability, MTT	30 µM, 48 h	viability	83%
Cc1cc(Nc2ccc(C(=O)N/N=C/c3ccc(C)s3)cc2)c2cccc(O)c2n1	SMMC-7721	cell growth or viability, MTT	20 µM	inhibition	25.1%
C/C(=N\O)c1ccc(-c2cccc(O)c2)c(Cl)c1O	NCI-H1299	cell growth or viability, MTT	30 µM, 48 h	viability	22%
COc1cc(Nc2nccc(-c3cnn4nc(OC)ccc34)n2)cc(C(F)(F)F)c1	OV56	cell growth or viability, ATP luminescence		IC50	1.4 µM
O=C(Cn1ccnc1[N+](=O)[O-])NCc1ccccc1	Vero	cell growth or viability	72 h	CC50	> 10 µM
Cc1cc(=O)n(C)c2cc(N3C(=O)CC[C@H](NS(=O)(=O)CC(C)C)[C@H]3c3ccc(Cl)cc3)ccc12	HL-60	cell growth or viability	7 days	EC50	5030 nM
COC(=O)c1ccc2c(c1)NC(=O)/C2=C(\Nc1ccc(N(C)C(=O)CN2CCN(C)CC2)cc1)c1ccccc1	L929	cell growth or viability, MTT	10 µM, 24 h	inhibition	< 50%
C=CC(=O)N1CCN(c2nc(=O)n(-c3c(C)ccnc3C(C)C)c3nc(-c4c(O)cccc4F)c(F)cc23)[C@@H](C)C1	NCI-H1437	cell growth or viability, resazurin	72 h	GI50	> 10 µM
O=C(/C=C(O)/C=C/c1cccnc1)/C=C/c1c[nH]c2ccccc12	CHO-K1	cell growth or viability, MTT	72 h	IC50	9.2 µM
Cn1nnc2c(C(N)=O)ncn2c1=O	MKN-45	cell growth or viability		EC50	491000 nM
FC(F)(F)SCCOc1ccc(Oc2ccccc2)cc1	Vero	cell growth or viability	72 h	CC50	> 20 µM
COc1cc(/C=C/c2cc(/C=C/c3cccnc3)[nH]n2)ccc1O	CHO-K1	cell growth or viability, SRB	72 h	IC50	13.6 µM
O=C1CCC(N2C(=O)c3ccc(NS(=O)(=O)c4ccccc4OC(F)(F)F)cc3C2=O)C(=O)N1 (stereo not shown)	MHHCALL4	cell growth or viability, ATP luminescence		EC50	0.0425 nM
C[C@@H](Oc1cc(-c2cnn(C3CCNCC3)c2)cnc1N)c1c(Cl)ccc(F)c1Cl	NCI-H3122	cell growth or viability, MTT	0.2 µg/mL, 72 h	inhibition	52.9%
Oc1ccc(Br)cc1-c1nc2ccccc2[nH]1	human Rhabdomyosarcoma cell	cell growth or viability, MTT	48 h	IC50	7.25 µM
CC(C)C[C@H](NC(=O)[C@H](Cc1ccccc1)NC(=O)c1cnccn1)B(O)O	COR-L279	cell growth or viability, ATP luminescence		IC50	0.0076 µM
COc1cc(/C=C/C(=O)/C=C(O)/C=C/c2ccnc3ccccc23)ccc1O	CHO-K1	cell growth or viability, SRB	72 h	IC50	19.3 µM

SMILES	cell line	assay	conditions	quantity	value
CC(=O)Oc1ccc(/C=N/NC(=O)c2ccc(Nc3cc(C)nc4c(O)cccc34)cc2)cc1	SMMC-7721	cell growth or viability, MTT	20 µM	inhibition	14.1%
Cc1cc(Nc2ncc(Cl)c(Nc3ccccc3S(=O)(=O)C(C)C)n2)c(OC(C)C)cc1C1CCNCC1	NCI-H3122	cell growth or viability, MTT	0.08 µg/mL, 72 h	inhibition	64.2%
Cc1cccc(/C=N/NC(=O)c2ccc(Nc3cc(C)nc4c(O)cccc34)cc2)n1	SMMC-7721	cell growth or viability, MTT	20 µM	inhibition	19.9%
COc1cc(/C=C/C(=O)/C=C(O)/C=C/c2cccnc2)ccc1O	CHO-K1	cell growth or viability, MTT	72 h	IC50	21.4 µM
Cc1ccc(NC(=O)NCc2ccc3c(c2)CN(C2CCC(=O)NC2=O)C3=O)cc1Cl (stereo not shown)	MHHCALL4	cell growth or viability, ATP luminescence		EC50	0.0019 nM
Cc1cc(Nc2ccc(C(=O)N/N=C/c3cccs3)cc2)c2cccc(O)c2n1	SMMC-7721	cell growth or viability, MTT	20 µM	inhibition	40.7%
CCC[C@@H]1CNC(=O)C(=O)N1C[C@@H]1CCCN1C[C@H](Cc1ccc(O)cc1)N1C[C@@H](Cc2ccc(O)cc2)N(CC(CC)c2ccccc2)C(=O)C1=O (stereo partly shown)	CHO-K1	cell growth or viability, ATP luminescence	100 µM	inhibition	0%
Cc1ccc(/C=N/NC(=O)c2ccc(Nc3cc(C)nc4c(O)cccc34)cc2)cc1	SMMC-7721	cell growth or viability, MTT	20 µM	inhibition	50.8%
c1ccc2c(-c3nc4ccccc4[nH]3)c3ccccc3cc2c1	human Rhabdomyosarcoma cell	cell growth or viability, MTT	48 h	IC50	7.66 µM
N#C[Se]CC1Cc2ccc(Oc3ccccc3)cc2O1 (racemic)	Vero	cell growth or viability	72 h	CC50	> 20 µM
CN(C)c1ccc(-c2nc3ccccc3[nH]2)cc1	human Rhabdomyosarcoma cell	cell growth or viability, MTT	48 h	IC50	50.5 µM
C/C(=N\O)c1ccc(-c2ccc(C(F)(F)F)cc2)c(Cl)c1O	NCI-H1299	cell growth or viability, MTT	30 µM, 48 h	viability	89%
O=C(/C=C(O)/C=C/c1ccc[nH]1)/C=C/c1c[nH]c2ccccc12	CHO-K1	cell growth or viability, MTT	72 h	IC50	11 µM
COc1ccc(-c2ccc(/C(C)=N/O)c(O)c2Cl)cc1	NCI-H1299	cell growth or viability, MTT	30 µM, 48 h	viability	73%
Fc1cccc(Cl)c1-c1nc2ccccc2[nH]1	human Rhabdomyosarcoma cell	cell growth or viability, MTT	48 h	IC50	> 100 µM
C/C(=N\O)c1ccc(-c2ccc(OC(F)(F)F)cc2)c(Cl)c1O	NCI-H1299	cell growth or viability, MTT	30 µM, 48 h	viability	106%
Cc1ccc2nc(-c3ccc4c(c3)OCO4)[nH]c2c1	human Rhabdomyosarcoma cell	cell growth or viability, MTT	48 h	IC50	> 100 µM
Cc1cc(Nc2ccc(C(=O)N/N=C/c3ccccc3)cc2)c2cccc(O)c2n1	SMMC-7721	cell growth or viability, MTT	20 µM	inhibition	28.5%
O=C(/C=C(O)/C=C/c1ccccn1)/C=C/c1c[nH]c2ccccc12	CHO-K1	cell growth or viability, SRB	72 h	IC50	34.7 µM
Cc1cc(Nc2ccc(C(=O)N/N=C/c3ccc(N(C)C)cc3)cc2)c2cccc(O)c2n1	SMMC-7721	cell growth or viability, MTT	20 µM	inhibition	33.6%
CC(=O)c1cccc(N=Nc2c(C(=O)O)cc(O)c(O)c2O)c1	RAW264.7	TNF-α release, inhibitor, ELISA	10 µM, LPS-stimulated	inhibition	48%
